Measured values reported in ChEMBL document CHEMBL3046297, “Molecular design of antifungal agents” (J Agric Food Chem, 2002).
Values after ≈ are worked out from the molar mass of the structure shown. Active and inactive are the calls of the source. The calls are words filed in the database; no cut-off is given here.

Legend:
[1] = test system: Saccharomyces cerevisiae; test: Antifungal activity against Saccharomyces cerevisiae ATCC 7754 after 48 hr by broth macrodilution method; conditions: ATCC 7754, 48 h
[2] = test system: Radical scavenging activity; test: Antioxidant activity assessed as DPPH free radical scavenging activity after 20 min; format: functional
Summary of the method: (§1)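 DPPH scavenging. The mix held 100 mM acetate buffer pH 5.5, ethanol, ethanolic DPPH and sample. It stood 20 min at room temperature, then absorbance was read at 517 nm. Results are % decrease versus a DPPH control. IC50 was interpolated from concentration-inhibition curves, as the mean of triplicates.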

[3] = test system: Saccharomyces cerevisiae; test: microbe, parasite or virus in culture; format: functional; conditions: ATCC 7754, 48 h
[4] = test system: Saccharomyces cerevisiae; test: microbe, parasite or virus in culture; format: functional; conditions: ATCC 7754, 48 h; remark: listed apart in the source
[5] = test system: Saccharomyces cerevisiae; test: microbe, parasite or virus in culture; format: functional; conditions: ATCC 7754, 48 h; remark: listed apart in the source
[6] = test system: Saccharomyces cerevisiae; test: microbe, parasite or virus in culture; format: functional; conditions: ATCC 7754, 48 h; remark: listed apart in the source
[7] = test system: Saccharomyces cerevisiae; test: Drug uptake in Saccharomyces cerevisiae ATCC 7754 at 50 to 100 ug/ml after 5 seconds; format: ADME, organism-based; conditions: in vivo, 5 s
Summary of the method: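 Adsorption to cells. Yeast grown overnight with shaking in YPD at 30 °C was washed twice in 50 mM MOPS pH 6.0. Compound was mixed with or without cells (10^8 cells/mL) in this buffer at 30 °C and vortexed 5 s. After 2 min centrifugation, supernatant absorbance was read at 272 nm.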

[8] = test system: Radical scavenging activity; test: Antioxidant activity assessed as DPPH free radical scavenging activity up to 800 ug/ml after 20 min; format: functional
Summary of the method: as §1

[9] = test system: Saccharomyces cerevisiae; test: Antifungal activity against Saccharomyces cerevisiae ATCC 7754 at 12.5 to 50 ug/ml after 1 hr by time kill analysis; format: functional, organism-based
Summary of the method: (§2)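 Time-kill assay. A 5-h, 30 °C preculture was inoculated into ME broth containing compound, initial 5.8 × 10^5 CFU/mL, then grown at 30 °C without shaking. Samples were taken at selected times over 48 h, serially diluted in sterile saline and plated on YPD agar. Plates were incubated 24 h at 30 °C before counting viable CFU.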

[10] = test system: Saccharomyces cerevisiae; test: Antifungal activity against Saccharomyces cerevisiae ATCC 7754 at 3.13 to 12.5 ug/ml after 1 hr by time kill analysis; format: functional, organism-based
Summary of the method: as §2

[11] = test system: Saccharomyces cerevisiae; test: Antifungal activity against Saccharomyces cerevisiae ATCC 7754 at MFC after 2 hr; format: functional, organism-based
Summary of the method: as §2

[12] = test system: Saccharomyces cerevisiae; test: Antifungal activity against Saccharomyces cerevisiae ATCC 7754 at MFC to 4 times MFC treated 24 hr after incubation measured up to 30 hr; format: functional, organism-based
Summary of the method: (§3)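 Growth-stage kill test. Yeast at 10^5 cells/mL was inoculated into ME broth. Compound at MFC, 2× MFC or 4× MFC was added after 0, 4 or 24 h of incubation, and viable cells were then followed over time.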

[13] = test system: Saccharomyces cerevisiae; test: Antifungal activity against Saccharomyces cerevisiae ATCC 7754 at MFC to 4 times MFC treated 4 hr after incubation measured up to 30 hr; format: functional, organism-based
Summary of the method: as §3

Structure (SMILES)	MFC [1] [µg/mL]	MIC [1] [µg/mL]	other results
CCCCCCCOC(=O)c1cc(O)c(O)c(O)c1 [HEPTYL GALLATE]	100 (≈ 373 µM)	100 (≈ 373 µM)	–
CCCCCCCCCOC(=O)c1cccc(O)c1 [NONYL 3-HYDROXYBENZOATE]	> 400	> 400	Activity [2]: inactive
C/C=C/C=C/C(=O)O [SORBIC ACID]	–	–	MIC [3]: > 1600 µg/mL; MFC [4]: 3200 µg/mL (≈ 28500 µM); MIC [4]: 800 µg/mL (≈ 7130 µM); MIC [5]: > 1600 µg/mL; MFC [6]: 1600 µg/mL (≈ 14300 µM); MIC [6]: 400 µg/mL (≈ 3570 µM)
O=C(O)c1cccc(O)c1 [3-HYDROXYBENZOIC ACID]	> 3200	3200 (≈ 23200 µM)	–
CCCCCCCCCOC(=O)c1ccc(O)c(OC)c1	> 400	> 400	Activity [2]: Active
CCCCCCCCCCCOC(=O)c1cc(O)c(O)c(O)c1 [UNDECYL GALLATE]	> 1600	> 1600	–
CCCCCCCCCCCCOC(=O)c1cc(O)c(O)c(O)c1 [DODECYL GALLATE]	> 1600	> 1600	Drug uptake [7]: Active
O=C(O)c1ccccc1 [BENZOIC ACID]	1600 (≈ 13100 µM)	800 (≈ 6550 µM)	MIC [3]: > 1600 µg/mL; MFC [4]: 1600 µg/mL (≈ 13100 µM); MIC [4]: 800 µg/mL (≈ 6550 µM); MIC [5]: > 1600 µg/mL; MFC [6]: 1600 µg/mL (≈ 13100 µM); MIC [6]: 800 µg/mL (≈ 6550 µM)
CCCOC(=O)c1cc(O)c(O)c(O)c1 [PROPYL GALLATE]	> 3200	3200 (≈ 15100 µM)	–
CCCCCCOC(=O)c1ccc(O)cc1 [HEXYL 4-HYDROXYBENZOATE]	–	> 800	Activity [8]: inactive
CCCCCCCCO [OCTANOL]	800 (≈ 6140 µM)	200 (≈ 1540 µM)	–
CCCCCCCCCOC(=O)c1ccc(O)cc1 [NONYL 4-HYDROXYBENZOATE]	–	> 400	Activity [2]: inactive
CCCCCCCCCCOC(=O)c1cc(O)c(O)c(O)c1 [DECYL GALLATE]	25 (≈ 80.5 µM)	12.5 (≈ 40.3 µM)	–
CCCCCCO [1-HEXANOL]	> 1600	> 1600	–
O=C(OC1CCC2CCCCC2C1)c1cc(O)c(O)c(O)c1 (configuration not stated) [DECAHYDRO-2-NAPHTHYL GALLATE]	50 (≈ 163 µM)	50 (≈ 163 µM)	–
CC(C)=CCC/C(C)=C/COC(=O)c1cc(O)c(O)c(O)c1 [Geranyl gallate]	50 (≈ 163 µM)	50 (≈ 163 µM)	Activity [9]: Active
CCCCCCOC(=O)c1cc(O)cc(O)c1 [HEXYL 3,5-DIHYDROXYBENZOATE]	–	> 800	Activity [8]: inactive
CCCCCCCCCOC(=O)c1cc(O)c(O)c(O)c1 [NONYL GALLATE]	12.5 (≈ 42.2 µM)	6.25 (≈ 21.1 µM)	MFC [3]: 50 µg/mL (≈ 169 µM); MIC [3]: 25 µg/mL (≈ 84.4 µM); Activity [10]: Active; MFC [4]: 12.5 µg/mL (≈ 42.2 µM); MIC [4]: 6.25 µg/mL (≈ 21.1 µM); Activity [2]: Active; MFC [5]: 25 µg/mL (≈ 84.4 µM); MIC [5]: 12.5 µg/mL (≈ 42.2 µM); Activity [11]: Active; Activity [12]: Active; Activity [13]: Active; Drug uptake [7]: Active; MFC [6]: 12.5 µg/mL (≈ 42.2 µM); MIC [6]: 6.25 µg/mL (≈ 21.1 µM)

Structure (SMILES)	MFC [1] [µg/mL]	MIC [1] [µg/mL]	other results
CCCCCCCCCO [NONANOL]	200 (≈ 1390 µM)	100 (≈ 693 µM)	–
CCCCCCCCCOC(=O)c1ccc(O)c(O)c1 [NONYL 3,4-DIHYDROXYBENZOATE]	12.5 (≈ 44.6 µM)	6.25 (≈ 22.3 µM)	Activity [2]: Active
CCCCCCCCCCO [DECANOL]	50 (≈ 316 µM)	50 (≈ 316 µM)	–
O=C(O)c1ccc(O)cc1 [PARABEN]	> 3200	1600 (≈ 11600 µM)	–
CCCCCCCCCOC(=O)c1cc(O)cc(O)c1 [NONYL 3,5-DIHYDROXYBENZOATE]	> 400	> 400	Activity [2]: inactive
CCCCCCOC(=O)c1ccc(O)c(O)c1 [HEXYL 3,4-DIHYDROXYBENZOATE]	400 (≈ 1680 µM)	400 (≈ 1680 µM)	–
CCCCCCCCCCCCO [DODECANOL]	> 1600	–	–
CCCCCCCCCOC(=O)c1ccc(OC)c(O)c1	> 400	> 400	Activity [2]: Active
CCCCCCCCCOC(=O)c1ccccc1 [NONYL BENZOATE]	–	> 400	Activity [2]: inactive
CCCCCCCCCCCO [UNDECANOL]	25 (≈ 145 µM)	25 (≈ 145 µM)	–
O=C(O)c1cc(O)cc(O)c1 [3,5-DIHYDROXYBENZOIC ACID]	> 3200	3200 (≈ 20800 µM)	–
CCCCCCCO [1-HEPTANOL]	> 1600	800 (≈ 6880 µM)	–
O=C(O)c1cc(O)c(O)c(O)c1 [GALLIC ACID]	–	> 3200	–
COC(=O)c1cc(O)c(O)c(O)c1 [GALLIC ACID METHYL ESTER]	–	> 3200	–
CCCCCCCCCCCCCO [TRIDECAN-1-OL]	–	> 1600	–
O=C(O)c1ccc(O)c(O)c1 [PROTOCATECHUIC ACID]	> 3200	3200 (≈ 20800 µM)	–
CCCCCCOC(=O)c1cc(O)c(O)c(O)c1 [HEXYL GALLATE]	400 (≈ 1570 µM)	400 (≈ 1570 µM)	–
